Converted amounts (≈) assume the structure as drawn.
Legend:
[1] = tested on: ED-43/SG-Feo (VYG) replicon of hepatitis C virus genotype 4a (HCVcc); test: Antiviral bioassay against ED-43/SG-Feo; type: cell-based; conditions: nontoxic dose of compound; average of three independent measurements
Summary of the method: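 Huh 7.5 cells carrying the ED-43/SG-Feo (VYG) HCV genotype 4a subgenomic replicon were treated with the nontoxic dose of test compound. Replicon RNA copies were quantified by TaqMan qRT-PCR, and the result was expressed as percent reduction.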

C. albicans (ATCC:10231) = test: Agar well diffusion, inhibition zone; type: cell-based, Candida albicans; conditions: 15 mg/mL, 100 μL per well; mm ± SD
Summary of the method: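 Fungal plates were poured and agar dried 15 min. 6 mm wells were cut with a sterile borer and filled with 100 μL test compound solution at 15 mg/mL. Inhibition zone diameter (mm) was read after 48 h incubation. Triplicate, reported as mm ± SD.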

[2] = tested on: herpes simplex virus type 1 (HSV-1); test: Plaque assay, antiviral activity against HSV-1; type: cell-based; conditions: for mean % of reduction, herpes simplex virus: nontoxic dose of compound, average of three independent measurements
[3] = tested on: adenovirus type 7 (HAdV7); test: Plaque assay, antiviral activity against adenovirus type 7; type: cell-based; conditions: nontoxic dose of compound; average of three independent measurements
Summary of the method: (§1)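 Plaque reduction. Nontoxic dilutions of test compound were mixed 1:1 with virus at 1 × 105, 1 × 106 or 1 × 107, for 0.5 h at 37 °C. 10-fold dilutions went onto BGM (CBV4), FRHK4 (HAV HM 175) or Hep-2 (adenovirus 7), with 1 h adsorption at 37 °C. Overlay was 2× DMEM plus 1% agarose. Cells were formalin-fixed and crystal violet-stained, and plaques counted. Triplicate. IC50 is the half-maximal plaque-reduction concentration.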

S. aureus (ATCC:6538) [4] = test: Agar well diffusion, inhibition zone; type: cell-based, Staphylococcus aureus; conditions: for zone of inhibition at 15000 µg/mL: Staphylococcus aureus, 24 h, read-out: diameter of the IZ, S. aureus (ATCC:6538)
Summary of the method: (§2)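 Agar well diffusion. Saline inoculum adjusted to McFarland 0.5 ([…]), i.e. OD 0.13 at 625 nm, and swabbed over dried agar. After 15 min drying, 6 mm wells received 100 μL of test compound at 15 mg/mL. Plates incubated at 37 °C; bacterial zones read in mm after 24 h incubation […]. Triplicate, reported as mm ± SD. Gentamicin and ampicillin served as reference drugs.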

[5] = tested on: hepatitis A virus HM 175 (HAV HM 175); test: Plaque assay, antiviral activity against HAV HM 175; type: cell-based; conditions: nontoxic dose of compound; average of three independent measurements
Summary of the method: as §1

coxsackievirus B4 (CBV4) = test: Plaque assay, antiviral activity against CBV4; type: cell-based; conditions: nontoxic dose of compound; average of three independent measurements
Summary of the method: as §1

E. coli (ATCC:3008) = test: Agar well diffusion, inhibition zone; type: cell-based, Escherichia coli; conditions: 15 mg/mL, 100 μL per well; mm ± SD
Summary of the method: as §2

S. mutans (ATCC:25175) [6] = test: Agar well diffusion, inhibition zone; type: cell-based; conditions: Streptococcus mutans, 24 h, read-out: diameter of the IZ, S. mutans (ATCC:25175)
Summary of the method: as §2

S. aureus (ATCC:6538) [7] = test: MIC, twofold serial dilution in agar; type: cell-based; conditions: Staphylococcus aureus, read-out: MIC, S. aureus (ATCC:6538)
[8] = molecular target: T1, dihydrofolate reductase (DHFR) (Homo sapiens, UniProt P00374); test: DHFR inhibitor screening assay; type: biochemical; conditions: for IC50: IC50 on the DHFR, average of three measurements; for inhibition at 0.01 µg/mL: read-out: percent inhibition of DHFR at 0.01 (μg/mL); for inhibition at 0.1 µg/mL: read-out: percent inhibition of DHFR at 0.1 (μg/mL); for inhibition at 1 µg/mL: read-out: percent inhibition of DHFR at 1 (μg/mL); for inhibition at 10 µg/mL: read-out: percent inhibition of DHFR at 10 (μg/mL)
T1 sequence (P00374 1-187): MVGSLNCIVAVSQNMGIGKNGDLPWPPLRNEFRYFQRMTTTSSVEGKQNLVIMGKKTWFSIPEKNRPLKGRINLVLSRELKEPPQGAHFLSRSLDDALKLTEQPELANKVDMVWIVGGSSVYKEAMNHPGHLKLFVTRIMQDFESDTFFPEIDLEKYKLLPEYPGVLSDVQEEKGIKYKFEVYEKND

S. mutans (ATCC:25175) [9] = test: MIC, twofold serial dilution in agar; type: cell-based; conditions: Streptococcus mutans, read-out: MIC, S. mutans (ATCC:25175)
K. pneumonia (ATCC:4415) = test: MIC, twofold serial dilution in agar; type: cell-based; conditions: Klebsiella pneumoniae, read-out: MIC, K. pneumonia (ATCC:4415)
[10] = Cytotoxicity test on Vero cell line; type: cell-based; conditions: African green monkey, uninfected Vero cells
Summary of the method: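 Test compound was dissolved at 50 mg/mL in DMSO and decontaminated with 100× antimycotic–antibiotic mix. Cells were seeded at 2 × 10^5 cells/mL and grown 24 h at 37 °C, 5% CO2, to monolayers. Bi-fold dilutions in DMEM were applied for 72 h. Read by daily microscopy for morphology and by trypan blue (0.4%) viable counts. CC50 taken as the concentration giving 50% of untreated-cell OD492.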

Hsp90α = Hsp90α (Homo sapiens, UniProt P07900); test: Hsp90α; type: biochemical
Summary of the method: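 AlphaScreen kit assay for Hsp90α C-terminal binding to PPID. Hsp90α was diluted to 1.5 ng/μL in assay buffer and premixed with test compound. The reaction was started with PPID diluted to 10 ng/μL and run 30 min at room temperature. Glutathione acceptor beads were added for 30 min, then streptavidin donor beads for 1 h, and Alpha counts read. Triplicate; percent inhibition calculated against control.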

Hsp90α, sequence (P07900 535-732 limits assumed): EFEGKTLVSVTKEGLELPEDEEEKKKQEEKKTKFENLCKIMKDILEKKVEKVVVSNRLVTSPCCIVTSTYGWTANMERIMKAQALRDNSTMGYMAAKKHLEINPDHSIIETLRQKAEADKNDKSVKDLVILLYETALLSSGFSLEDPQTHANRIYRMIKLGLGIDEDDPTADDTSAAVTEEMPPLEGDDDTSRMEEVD

| SMILES | mean % of reduction, HCVcc genotype 4 [1] [%] | diameter of the IZ, C. albicans (ATCC:10231) (C. albicans (ATCC:10231)) [mm] | mean % of reduction, herpes simplex virus [2] [%] | mean % of reduction, adenovirus type 7 [3] [%] | zone of inhibition at 15000 µg/mL (S. aureus (ATCC:6538) [4]) [mm] | mean % of reduction, HAV HM 175 [5] [%] | mean % of reduction, CBV4 (coxsackievirus B4 (CBV4)) [%] | zone of inhibition at 15000 µg/mL (S. mutans (ATCC:25175) [6]) [mm] | further results |
| --- | --- | --- | --- | --- | --- | --- | --- | --- | --- |
| CSc1c(-c2nc3ccccc3[nH]2)c(N)n(NS(=O)(=O)c2ccccc2)c(=O)c1C#N [13a, N-(6-Amino-5-(1H-benzo[d]imidazol-2-yl)-3-cyano-4-(methylthio)-2-oxopyridin-1(2H)-yl)benzenesulfonamide] | 20.0 ± 0.15 | 22.0 ± 0.5 | 20.0 ± 0.30 | 10.0 ± 0.10 | 30 ± 1 | 13.3 ± 0.10 | 20.0 ± 0.10 |  |  |
| Cc1ccc(S(=O)(=O)Nn2c(N)c(-c3nc4ccccc4s3)c3[nH]nc(N)c3c2=O)cc1 [9b, N-(3,6-Diamino-7-(benzo[d]thiazol-2-yl)-4-oxo-1H-pyrazolo[4,3-c]pyridin-5(4H)-yl)-4-methylbenzenesulfonamide] |  | 24.3 ± 0.5 |  |  |  |  |  |  | diameter of the IZ, E. coli (ATCC:3008) (E. coli (ATCC:3008)): 15.0 ± 0.5 mm |
| CSc1c(-c2nc3ccccc3[nH]2)c(N)n(NS(=O)(=O)c2ccc(C)cc2)c(=O)c1C#N [13b, N-(6-Amino-5-(1H-benzo[d]imidazol-2-yl)-3-cyano-4-(methylthio)-2-oxopyridin-1(2H)-yl)-4-methylbenzenesulfonamide] |  | 21.0 ± 0.1 |  |  | 28.9 ± 0.7 |  |  |  |  |
| CSc1c(-c2nc3ccccc3s2)c(N)n(NS(=O)(=O)c2ccccc2)c(=O)c1C#N [8a, N-(6-Amino-5-(benzo[d]thiazol-2-yl)-3-cyano-4-(methylthio)-2-oxopyridin-1(2H)-yl)benzenesulfonamide] | 20.0 ± 0.10 |  | 30.0 ± 0.25 |  | 25.8 ± 0.5 |  |  | 19.8 ± 1 |  |
| Nc1n[nH]c2c(-c3nc4ccccc4s3)c(N)n(NS(=O)(=O)c3ccccc3)c(=O)c12 [9a, N-(3,6-Diamino-7-(benzo[d]thiazol-2-yl)-4-oxo-1H-pyrazolo[4,3-c]pyridin-5(4H)-yl)benzenesulfonamide] | 13.3 ± 0.10 |  | 20.0 ± 0.15 | 10.0 ± 0.10 | 34 ± 1 | 10.0 ± 0.10 | 13.3 ± 0.10 | 13.9 ± 0.5 | MIC (S. aureus (ATCC:6538) [7]): 125 µg/mL (≈ 276 µM); IC50 [8]: 1.54 µM; inhibition at 0.01 µg/mL [8]: 22.6%; inhibition at 0.1 µg/mL [8]: 33.8%; inhibition at 1 µg/mL [8]: 53.6%; inhibition at 10 µg/mL [8]: 68.4%; MIC (S. mutans (ATCC:25175) [9]): 1000 µg/mL (≈ 2210 µM); diameter of the IZ, S. aureus (ATCC:6538) (S. aureus (ATCC:6538) [4]; 15 mg/mL, 100 μL per well, mm ± SD): 34.0 ± 1.0 mm |
| CCSC(SCC)=C(C#N)c1nc2ccccc2s1 [3b, 2-(Benzo[d]thiazol-2-yl)-3,3-bis(ethylthio)acrylonitrile] | 20.0 ± 0.25 |  | 26.7 ± 0.20 | 30.0 ± 0.30 |  | 40.0 ± 0.30 | 20.0 ± 0.20 |  |  |
| CSc1c(-c2nc3ccccc3s2)c(N)n(NS(=O)(=O)c2ccc(C)cc2)c(=O)c1C#N [8b, N-(6-Amino-5-(benzo[d]thiazol-2-yl)-3-cyano-4-(methylthio)-2-oxopyridin-1(2H)-yl)-4-methylbenzenesulfonamide] | 26.7 ± 0.25 |  | 33.3 ± 0.25 | 20.0 ± 0.20 | 19.3 ± 1 | 36.7 ± 0.30 | 30.0 ± 0.15 | 10.7 ± 0.5 | MIC (S. aureus (ATCC:6538) [7]): 1000 µg/mL (≈ 2070 µM); IC50 [8]: 2.83 µM; inhibition at 0.01 µg/mL [8]: 19.9%; inhibition at 0.1 µg/mL [8]: 40.8%; inhibition at 1 µg/mL [8]: 50.4%; inhibition at 10 µg/mL [8]: 57.7%; MIC (K. pneumonia (ATCC:4415)): 125 µg/mL (≈ 258 µM); MIC (S. mutans (ATCC:25175) [9]): 250 µg/mL (≈ 517 µM) |
| CC1(C)S[C@@H]2[C@H](NC(=O)[C@H](N)c3ccccc3)C(=O)N2[C@H]1C(=O)O [ampicillin, reference compound] |  |  |  |  | 32 ± 0.5 |  |  | 22 ± 0.5 | MIC (S. aureus (ATCC:6538) [7]): 62.5 µg/mL (≈ 179 µM); MIC (S. mutans (ATCC:25175) [9]): 62.5 µg/mL (≈ 179 µM) |
| CCSc1c(-c2nc3ccccc3s2)c(N)n(NS(=O)(=O)c2ccc(C)cc2)c(=O)c1C#N [8d, N-(6-Amino-5-(benzo[d]thiazol-2-yl)-3-cyano-4-(ethylthio)-2-oxopyridin-1(2H)-yl)-4-methylbenzenesulfonamide] |  |  |  |  | 29.9 ± 0.6 |  |  | 12.5 ± 1 |  |
| CCSc1c(-c2nc3ccccc3s2)c(N)n(NS(=O)(=O)c2ccccc2)c(=O)c1C#N [8c, N-(6-Amino-5-(benzo[d]thiazol-2-yl)-3-cyano-4-(ethylthio)-2-oxopyridin-1(2H)-yl)benzenesulfonamide] | 16.7 ± 0.15 |  | 10.0 ± 0.15 | 10.0 ± 0.15 | 24.5 ± 0.7 | 10.0 ± 0.15 | 13.3 ± 0.10 | 21.3 ± 1.1 |  |
| N#Cc1cc(C#N)c(=O)n(NS(=O)(=O)c2ccccc2)c1N [15a, N-(6-Amino-3,5-dicyano-2-oxopyridin-1(2H)-yl)benzenesulfonamide] |  | 19.6 ± 2.0 |  |  |  |  |  |  |  |
| Nc1nc2c(ncn2COCCO)c(=O)[nH]1 [acyclovir, reference compound] |  |  |  |  |  |  |  |  | IC50 ([2]; Human alphaherpesvirus 1, Vero): 0.7 µg/mL (≈ 3.11 µM); CC50 at 72 h [10]: 2.8 µg/mL (≈ 12.4 µM); inhibition at 0.1 µg/mL (Hsp90α; read-out: percentage inhibition of Hsp90α at 0.1 (μg/mL)): 11.2%; inhibition at 10 µg/mL (Hsp90α; read-out: percentage inhibition of Hsp90α at 10 (μg/mL)): 52.3%; inhibition at 100 µg/mL (Hsp90α; read-out: percentage inhibition of Hsp90α at 100 (μg/mL)): 84.1% |

Reference: PMC7557949 (ACS Omega, 2020)
